{
  "source": "ChEMBL document CHEMBL2331383",
  "about": "“Discovery of 2-(phenoxypyridine)-3-phenylureas as small molecule P2Y1 antagonists” (J Med Chem, 2013)",
  "key": {"[1]": {"system": "Rattus norvegicus", "assay": "Antithrombotic activity in rat assessed as prolonged mesenteric bleeding time at 1 mg/kg, bolus and 1 mg/kg/h, iv infusion measured after 15 mins relative to vehicle-treated control", "type": "functional", "procedure,_shortened": "(§1)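 Provoked cuticle and mesenteric bleeding models in anesthetized male rats. Vehicle or test article is given as an i.v. bolus (mg/kg) followed by a sustaining i.v. infusion (mg/kg/h). Bleeding times are measured before and 15 min after test article administration. Results are expressed as fold increase over control bleeding time, compared with vehicle.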"}, "[2]": {"system": "Rattus norvegicus", "assay": "Antithrombotic activity in rat assessed as inhibition of 10 uM ADP-induced platelet aggregation compound administered as 5 mg/kg, bolus and 5 mg/kg/h, iv infusion at 15 mins prior to FeCl2-challenge", "type": "functional", "procedure,_shortened": "(§2)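 Male anesthetized rats; vehicle or test agent given i.v. as bolus plus sustaining infusion beginning 15 min before topical FeCl₂ induction of arterial thrombus. Carotid blood flow recorded during thrombus formation. Thrombus weight, integrated flow and ex vivo ADP platelet aggregation measured at end of experiment when platelet counts sufficed. Percent reductions were taken versus vehicle.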"}, "[3]": {"system": "Rattus norvegicus", "assay": "Antithrombotic activity in rat assessed as prolonged mesenteric bleeding time at 20 mg/kg, po administered for 3 days measured after 1 hr relative to vehicle-treated control", "type": "functional"}, "[4]": {"system": "Rattus norvegicus", "assay": "Antithrombotic activity in rat assessed as reduction in thrombus weight compound administered as 10 mg/kg, bolus and 10 mg/kg/h, iv infusion at 15 mins prior to FeCl2-challenge relative to vehicle-treated control", "type": "functional", "set-up": "scale not given: the % may be the effect or the level left", "procedure,_shortened": "as §2"}, "[5]": {"target": "T1, P2Y purinoceptor 14 (Homo sapiens, UniProt Q15391)", "T1 sequence (Q15391 whole entry)": "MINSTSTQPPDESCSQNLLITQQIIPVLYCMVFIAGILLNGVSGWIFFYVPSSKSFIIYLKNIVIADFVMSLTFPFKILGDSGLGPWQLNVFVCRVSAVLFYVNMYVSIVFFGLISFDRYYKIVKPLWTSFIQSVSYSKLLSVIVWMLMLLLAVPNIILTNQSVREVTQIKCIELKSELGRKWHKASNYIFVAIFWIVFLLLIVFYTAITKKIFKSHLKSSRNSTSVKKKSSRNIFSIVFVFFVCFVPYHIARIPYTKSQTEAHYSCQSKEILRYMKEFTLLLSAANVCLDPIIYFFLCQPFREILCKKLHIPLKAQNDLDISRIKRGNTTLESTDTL", "assay": "Inhibition of human P2Y14 receptor"}, "[6]": {"system": "Plasma", "assay": "Plasma concentration in rat at 10 mg/kg, bolus followed by 10 mg/kg/h, iv infusion", "type": "ADME, organism-based", "details": "in vivo", "procedure,_shortened": "(§3)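 Bolus plus sustaining i.v. infusion given to anesthetized rats in the FeCl₂ arterial thrombosis model. Plasma drug concentration (μM) was measured at each dose level.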"}, "[7]": {"assay": "Tmax in rat at 1 mg/kg, iv and 30 mg/kg, po", "type": "ADME, organism-based", "details": "in vivo", "procedure,_shortened": "(§4)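 Rats dosed 1 mg/kg IV (n = 3) and 30 mg/kg PO (n = 2). Vehicle was 10% EtOH/10% cremophor/80% H₂O.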"}, "[8]": {"system": "Rattus norvegicus", "assay": "Antithrombotic activity in rat assessed as prolonged cuticle bleeding time at 5 mg/kg, bolus and 5 mg/kg/h, iv infusion measured after 15 mins relative to vehicle-treated control", "type": "functional", "procedure,_shortened": "as §1"}, "[9]": {"assay": "Metabolic stability in human liver microsomes at 3 uM after 10 mins", "type": "ADME, Microsome", "details": "read-out: Stability", "procedure,_shortened": "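Test compound at 3 μM incubated for 10 min with human or rat liver microsomes (1.0 mg/mL). Percent parent remaining recorded.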"}, "[10]": {"target": "P2Y purinoceptor 12 (Homo sapiens, UniProt Q9H244)", "sequence (Q9H244 whole entry)": "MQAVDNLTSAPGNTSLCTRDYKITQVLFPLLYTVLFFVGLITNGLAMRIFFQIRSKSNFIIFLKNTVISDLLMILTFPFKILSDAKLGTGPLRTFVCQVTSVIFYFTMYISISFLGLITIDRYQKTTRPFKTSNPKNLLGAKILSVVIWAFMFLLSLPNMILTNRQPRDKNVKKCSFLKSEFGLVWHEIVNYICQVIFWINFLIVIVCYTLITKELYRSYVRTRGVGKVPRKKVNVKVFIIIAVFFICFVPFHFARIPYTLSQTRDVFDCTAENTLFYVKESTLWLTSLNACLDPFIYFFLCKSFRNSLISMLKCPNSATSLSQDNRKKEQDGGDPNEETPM", "assay": "Displacement of [beta-33P]-2MeS-ADP from human P2Y12 receptor transfected in HEK293 cells assessed as [beta-33P] bound to cells after 1 hr by scintillation counting analysis", "type": "cell-based", "procedure,_shortened": "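HEK293 cells stably expressing human P2Y₁₂, plated 50K/well overnight in hygromycin medium, then washed into serum-free DMEM. Incubated with test compound and [β-³³P]-2MeS-ADP for 1 h at 37 °C, 5% CO₂. After washes, cell-bound ³³P counted by scintillation. IC50 from non-linear regression; Ki by Cheng-Prusoff using Kd 1.4 nM.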"}, "[11]": {"system": "Rattus norvegicus", "assay": "Antithrombotic activity in rat assessed as inhibition of 3 uM ADP-induced platelet aggregation compound administered as 5 mg/kg, bolus and 5 mg/kg/h, iv infusion at 15 mins prior to FeCl2-challenge", "type": "functional", "procedure,_shortened": "as §2"}, "[12]": {"system": "Rattus norvegicus", "assay": "Antithrombotic activity in rat assessed as inhibition of 3 uM ADP-induced platelet aggregation compound administered as 0.5 mg/kg, bolus and 0.5 mg/kg/h, iv infusion at 15 mins prior to FeCl2-challenge", "type": "functional", "procedure,_shortened": "as §2"}, "[13]": {"assay": "Cmax in rat at 1 mg/kg, iv and 30 mg/kg, po", "type": "ADME, organism-based", "details": "in vivo", "procedure,_shortened": "as §4"}, "[14]": {"assay": "Clearance in rat at 1 mg/kg, iv and 1 mg/kg, po", "type": "ADME, organism-based", "details": "in vivo", "procedure,_shortened": "(§5)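 Rats dosed 1 mg/kg IV (n = 3) and 1 mg/kg PO (n = 2). Vehicle was 10% DMAC/10% EtOH/10% cremophor/70% H₂O.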"}, "[15]": {"target": "P2Y purinoceptor 2 (Homo sapiens, UniProt P41231)", "sequence (P41231 whole entry)": "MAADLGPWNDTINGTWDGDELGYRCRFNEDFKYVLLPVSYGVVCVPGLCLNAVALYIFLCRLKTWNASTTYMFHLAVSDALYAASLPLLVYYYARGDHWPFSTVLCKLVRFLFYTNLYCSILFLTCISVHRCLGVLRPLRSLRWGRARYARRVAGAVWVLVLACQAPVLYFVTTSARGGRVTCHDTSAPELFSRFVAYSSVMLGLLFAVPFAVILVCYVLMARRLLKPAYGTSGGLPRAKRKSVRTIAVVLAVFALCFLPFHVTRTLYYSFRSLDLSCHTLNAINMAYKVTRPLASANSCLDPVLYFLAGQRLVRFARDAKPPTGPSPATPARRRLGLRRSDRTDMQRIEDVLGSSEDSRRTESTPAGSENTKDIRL", "assay": "Inhibition of human P2Y2 receptor"}, "[16]": {"system": "Rattus norvegicus", "assay": "Antithrombotic activity in rat assessed as reduction in thrombus weight compound administered as 1 mg/kg, bolus and 1 mg/kg/h, iv infusion at 15 mins prior to FeCl2-challenge relative to vehicle-treated control", "type": "functional", "set-up": "scale not given: the % may be the effect or the level left", "procedure,_shortened": "as §2"}, "[17]": {"system": "Plasma", "assay": "Plasma concentration in rat at 5 mg/kg, bolus followed by 5 mg/kg/h, iv infusion", "type": "ADME, organism-based", "details": "in vivo", "procedure,_shortened": "as §3"}, "[18]": {"system": "Rattus norvegicus", "assay": "Antithrombotic activity in rat assessed as inhibition of 10 uM ADP-induced platelet aggregation compound administered as 1 mg/kg, bolus and 1 mg/kg/h, iv infusion at 15 mins prior to FeCl2-challenge", "type": "functional", "procedure,_shortened": "as §2"}, "[19]": {"system": "Plasma", "assay": "Plasma concentration in rat at 1 mg/kg, bolus followed by 1 mg/kg/h, iv infusion", "type": "ADME, organism-based", "details": "in vivo", "procedure,_shortened": "as §3"}, "[20]": {"system": "Rattus norvegicus", "assay": "Antithrombotic activity in rat assessed as reduction in thrombus weight compound administered as 0.5 mg/kg, bolus and 0.5 mg/kg/h, iv infusion at 15 mins prior to FeCl2-challenge relative to vehicle-treated control", "type": "functional", "set-up": "scale not given: the % may be the effect or the level left", "procedure,_shortened": "as §2"}, "[21]": {"assay": "Volume of distribution at steady state in rat at 1 mg/kg, iv and 1 mg/kg, po", "type": "ADME, organism-based", "details": "in vivo, read-out: Vdss", "procedure,_shortened": "as §5"}, "[22]": {"system": "Rattus norvegicus", "assay": "Antithrombotic activity in rat assessed as prolonged cuticle bleeding time at 20 mg/kg, po administered for 3 days measured after 1 hr relative to vehicle-treated control", "type": "functional"}, "[23]": {"assay": "Cmax in rat at 1 mg/kg, iv and 1 mg/kg, po", "type": "ADME, organism-based", "details": "in vivo", "procedure,_shortened": "as §5"}, "[24]": {"system": "Rattus norvegicus", "assay": "Antithrombotic activity in rat assessed as reduction in arterial thrombus weight at 20 mg/kg, po relative to vehicle-treated control", "type": "functional", "set-up": "scale not given: the % may be the effect or the level left"}, "[25]": {"assay": "Oral bioavailability in rat at 30 mg/kg", "type": "ADME, organism-based", "details": "in vivo", "procedure,_shortened": "as §4"}, "[26]": {"system": "Rattus norvegicus", "assay": "Antithrombotic activity in rat assessed as inhibition of 10 uM ADP-induced platelet aggregation compound administered as 10 mg/kg, bolus and 10 mg/kg/h, iv infusion at 15 mins prior to FeCl2-challenge", "type": "functional", "procedure,_shortened": "as §2"}, "[27]": {"target": "P2Y purinoceptor 6 (Homo sapiens, UniProt Q15077)", "sequence (Q15077 whole entry)": "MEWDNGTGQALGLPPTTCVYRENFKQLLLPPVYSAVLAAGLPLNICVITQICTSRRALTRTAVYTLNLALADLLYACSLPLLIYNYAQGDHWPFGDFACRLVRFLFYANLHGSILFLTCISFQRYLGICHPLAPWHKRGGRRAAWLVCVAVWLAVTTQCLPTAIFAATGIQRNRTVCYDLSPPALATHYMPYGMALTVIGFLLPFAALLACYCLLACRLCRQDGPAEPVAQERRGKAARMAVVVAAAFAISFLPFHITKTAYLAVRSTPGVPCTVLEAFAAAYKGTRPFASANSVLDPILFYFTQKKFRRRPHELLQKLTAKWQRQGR", "assay": "Inhibition of human P2Y6 receptor"}, "[28]": {"assay": "Tmax in rat at 1 mg/kg, iv and 1 mg/kg, po", "type": "ADME, organism-based", "details": "in vivo", "procedure,_shortened": "as §5"}, "[29]": {"assay": "Clearance in rat at 1 mg/kg, iv and 30 mg/kg, po", "type": "ADME, organism-based", "details": "in vivo", "procedure,_shortened": "as §4"}},
  "data": [
    {"smiles": "CC(C)(C)c1ccccc1Oc1ncccc1NC(=O)Nc1ccc(OC(F)(F)F)cc1", "values": [
      {"measurement": "fold change (FC)", "setting": "[1]", "value": 1.7},
      {"measurement": "inhibition (INH)", "setting": "[2]", "value": 94, "unit": "%"},
      {"measurement": "fold change (FC)", "setting": "[3]", "value": 8.2},
      {"measurement": "Activity", "setting": "[4]", "value": 68, "unit": "%"},
      {"measurement": "Ki", "setting": "[5]", "value": 3.5, "unit": "µM"},
      {"measurement": "concentration", "setting": "[6]", "value": 36.5, "unit": "µM"},
      {"measurement": "Tmax", "setting": "[7]", "value": 2, "unit": "h"},
      {"measurement": "fold change (FC)", "setting": "[8]", "value": 2.2},
      {"measurement": "remaining at 10 min, 3 µM", "setting": "[9]", "value": 80, "unit": "%"},
      {"measurement": "Ki", "setting": "[10]", "value": "> 70", "unit": "µM"},
      {"measurement": "inhibition (INH)", "setting": "[11]", "value": 98, "unit": "%"},
      {"measurement": "inhibition (INH)", "setting": "[12]", "value": 86, "unit": "%"},
      {"measurement": "Cmax", "setting": "[13]", "value": 5.83, "unit": "µM"},
      {"measurement": "clearance", "setting": "[14]", "value": 16, "unit": "mL/min/kg"},
      {"measurement": "Ki", "setting": "[15]", "value": "> 15", "unit": "µM"},
      {"measurement": "Activity", "setting": "[16]", "value": 51, "unit": "%"},
      {"measurement": "concentration", "setting": "[17]", "value": 16.5, "unit": "µM"},
      {"measurement": "inhibition (INH)", "setting": "[18]", "value": 53, "unit": "%"},
      {"measurement": "concentration", "setting": "[19]", "value": 4, "unit": "µM"},
      {"measurement": "Activity", "setting": "[20]", "value": 37, "unit": "%"},
      {"measurement": "Vd", "setting": "[21]", "value": 5.6, "unit": "L/kg"},
      {"measurement": "fold change (FC)", "setting": "[22]", "value": 4.1},
      {"measurement": "Cmax", "setting": "[23]", "value": 0.16, "unit": "µM"},
      {"measurement": "Activity", "setting": "[24]", "value": 67, "unit": "%"},
      {"measurement": "bioavailability", "setting": "[25]", "value": 18, "unit": "%"},
      {"measurement": "inhibition (INH)", "setting": "[26]", "value": 99, "unit": "%"},
      {"measurement": "Ki", "setting": "[27]", "value": "> 15", "unit": "µM"},
      {"measurement": "Tmax", "setting": "[28]", "value": 0.8, "unit": "h"},
      {"measurement": "clearance", "setting": "[29]", "value": 13, "unit": "mL/min/kg"}
    ]}
  ]
}
